Results on 55 molecules are retold here after PubChem BioAssay AID504449 (Broad Institute, 2011).

Records with an inconclusive call do not appear. Active and inactive are the calls of the source.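 The calls were made as follows: active = compounds lowering viability signal with fitted half-maximal potency within ten times the top dose, in every repeat run; inconclusive = repeat runs disagree, or weak flat or poorly fitted curves; inactive = every run inactive, including flat or rising signals.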

Test system in the first experiment: not listed separately
The experiment is described as follows: viability loss in HMLE_shECad cells, dose response, cell-based, CellTiter-Glo luminescence, powder samples, set 4 (AID 504449). The settings on record: HMLE_shECad breast CSC viability, CellTiter-Glo, 72 h; at 30 µM (top of the series). A digest of the protocol: (§1)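 assay system = HMLE_shECad cells, E-cadherin knockdown, EMT-induced breast cancer stem cell model | medium = serum-free CSC medium | compound = 100 nL pinned compound | times = ≥4 h cell settling at 37 °C, ~70-74 h compound exposure | technique = CellTiter-Glo luminescence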
Consider `O=S(=O)(/C=C/c1ccccc1)NC1=NCCS1`, for which the activity change, negative = inhibition is 14.4% (inactive).
In the case of `CC(C)c1ccc(/C=C/C(=O)N2CCOCC2)cc1`, the activity change, negative = inhibition is 17.8% (inactive).
In the case of `O=C(Nc1ccccn1)c1ccc(COc2ccccc2)o1`, the activity change, negative = inhibition was -28.5% (inactive).
Same read-out and setting: as for `O=C(NC1=NCCS1)/C(F)=C/c1ccccc1`, the figure is 10.8% (inactive).
On the same count and under the same terms, as for `Cc1ccc2cc(C(=O)NC3=NCCS3)n(C)c2c1`, the figure is -17.3% (inactive); as for `O=C(Nc1nccs1)c1ccc(COc2ccccc2)o1`, 6.69% (inactive).
The same measure, in the same setting: the figure for `C(=C\c1ccccc1)/CNC1=NCCS1` is 10.6% (inactive).
Consider `CC(C)c1ccc(/C=C/C(=O)NCc2ccccc2)cc1`, for which the activity change, negative = inhibition was -6.44% (inactive).
On the same count and under the same terms, the figure for `O=C(c1ccc(COc2ccccc2)o1)N1CCOCC1` is 2% (inactive).
On the same count and under the same terms, as for `O=C(COc1c(Cl)cc(Cl)cc1Cl)N/N=C/c1ccn[nH]1`, the figure is 6.67% (inactive); as for `Cn1ccnc1NC(=O)c1ccc(COc2ccccc2)o1`, -15.5% (inactive).
Still for that read-out and setting: as for `COc1ccccc1OCC(=O)N/N=C/c1ccc[nH]1`, the figure is 9.18% (inactive); as for `O=C(/C=C/c1ccc(C(F)(F)F)cc1)NC1=NCCS1`, -1.72% (inactive); as for `O=C(COc1ccc(Cl)cc1Cl)N/N=C/c1ccn[nH]1`, 1.84% (inactive).
For the molecule `O=C(N/N=C/c1ccn[nH]1)c1cc2ccccc2o1`, the activity change, negative = inhibition was 26.2% (inactive).
With `C/C(=C\c1ccccc1)C(=O)NC1=NCCS1`, the activity change, negative = inhibition was 8.28% (inactive).
Consider `COc1cccc(/C=C/C(=O)NC2=NCCS2)c1`, for which the activity change, negative = inhibition was -21% (inactive).
Same read-out and setting: the figure for `Cc1cc(C)c(/C=N/NC(=O)COc2c(Cl)cc(Cl)cc2Cl)[nH]1` is -14.5% (inactive); for `Cc1csc(NC(=O)c2ccc(CO)o2)n1` it is -1.83% (inactive).

The subject of another experiment is HMLE_shECad breast CSC viability, CellTiter-Glo, 72 h. Described as above.
Settings: not given
In a few lines:
as §1
As usually defined, the AC50 is the concentration at which the activity in the assay is half-maximal. With `Cc1csc(NC(=O)c2ccc(COc3ccc(C(F)(F)F)cc3)o2)n1`, the concentration at half-maximal activity (AC50) is 2.01 µM.
Still for that read-out and setting: as for `Cc1csc(NC(=O)c2ccc(COc3cccc(F)c3)o2)n1`, the figure is 10.1 µM; as for `Cc1csc(NC(=O)c2ccc(COc3ccc(C#N)cc3)o2)n1`, 11.5 µM; as for `Cc1csc(NC(=O)c2ccc(COc3ccc(Cl)cc3)o2)n1`, 2.82 µM.
In the case of `O=C(/C=C/c1cccc(Cl)c1)NC1=NCCS1`, the AC50 was 15 µM.
Still for that read-out and setting: as for `Cc1csc(NC(=O)c2ccc(COc3ccccc3C#N)o2)n1`, the figure is 0.917 µM.
Same read-out and setting: as for `Cc1csc(NC(=O)c2ccc(COc3cccc(C#N)c3)o2)n1`, the figure is 2.07 µM; as for `Cc1csc(NC(=O)c2ccc(COc3ccc(F)cc3)o2)n1`, 5.65 µM; as for `O=C(CSc1cc(Cl)ccc1Cl)N/N=C/c1ccc[nH]1`, 2.27 µM.
The same measure, in the same setting: as for `COc1ccccc1OCc1ccc(C(=O)Nc2nc(C)cs2)o1`, the figure is 1.63 µM.
Turning to `CC(C)c1ccc(/C=C/C(=O)Nc2ccccn2)cc1`, the AC50 was 25.5 µM.
In the case of `CC[C@@H](C(=O)O)C1CC[C@H](C)C([C@@H](C)[C@H](O)[C@H](C)C(=O)[C@H](CC)C2O[C@]3(C=C[C@@H](O)[C@]4(CC[C@@](C)(C5CC[C@](O)(CC)[C@H](C)O5)O4)O3)[C@H](C)C[C@@H]2C)O1` (stereo not given in full), the AC50 is 0.01 µM.
On the same count and under the same terms, the figure for `Cc1csc(NC(=O)c2ccc(COc3cccc(Cl)c3)o2)n1` is 0.572 µM; for `Cc1csc(NC(=O)c2ccc(COc3ccccc3Cl)o2)n1` it is 0.045 µM.
The same measure, in the same setting: as for `CC(C)c1ccc(/C=C/C(=O)N(C)Cc2ccccc2)cc1`, the figure is 19.2 µM; as for `CC(C)c1ccc(/C=C/C(=O)Nc2nccs2)cc1`, 3.54 µM.
In the case of `O=C(N/N=C/c1ccc[nH]1)C1COc2cc3ccccc3cc2O1` (stereo not given), the AC50 was 4.2 µM.
For the molecule `CC(C)(C)c1ccc(C2CC2C(=O)N/N=C/c2ccc[nH]2)cc1` (stereo not given), the AC50 was 0.787 µM.
For the molecule `O=C(Nc1nc2cccc(Cl)c2s1)c1ccc(COc2ccccc2)o1`, the AC50 was 4.49 µM.
As for `Cc1ccc(/C=C/C(=O)NC2=NCCS2)cc1`, the AC50 was 16 µM.
The same measure, in the same setting: as for `Cc1csc(NC(=O)c2ccc(COc3ccccc3C(F)(F)F)o2)n1`, the figure is 0.065 µM; as for `COc1ccc(OCc2ccc(C(=O)Nc3nc(C)cs3)o2)cc1`, 29.4 µM.
On the same count and under the same terms, the figure for `Cc1csc(NC(=O)c2ccc(COc3ccccc3OC(F)(F)F)o2)n1` is 0.24 µM; for `O=C(COc1ccc(Br)cc1)N/N=C/c1ccc[nH]1` it is 15.3 µM; for `Cc1csc(NC(=O)c2ccc(COc3ccccc3F)o2)n1` it is 0.019 µM.
Same read-out and setting: the figure for `CC(C)c1ccc(/C=C/C(=O)Nc2nccn2C)cc1` is 4.65 µM; for `Cc1cccc(OCC(=O)N/N=C/c2ccc[nH]2)c1C` it is 24.6 µM; for `COc1cccc(OCc2ccc(C(=O)Nc3nc(C)cs3)o2)c1` it is 0.081 µM.
For the molecule `O=C(COc1ccc(Cl)cc1Br)N/N=C/c1ccc[nH]1`, the AC50 was 3.16 µM.
The same measure, in the same setting: as for `Cc1csc(NC(=O)c2ccc(COc3cccc(C(F)(F)F)c3)o2)n1`, the figure is 1.57 µM; as for `CC(C)c1ccc(/C=C/C(=O)Nc2nncs2)cc1`, 13.6 µM.
Same read-out and setting: as for `Cc1ccc(C)c(OCC(=O)N/N=C/c2ccc[nH]2)c1`, the figure is 9.05 µM; as for `O=C(N/N=C/c1ccc[nH]1)C1CC1c1ccccc1` (stereo not given), 12.9 µM; as for `Cc1csc(NC(=O)c2ccc(COc3ccc(OC(F)(F)F)cc3)o2)n1`, 3.16 µM.
As for `Cc1csc(NC(=O)c2ccc(COc3cccc(OC(F)(F)F)c3)o2)n1`, the AC50 was 0.439 µM.
The same measure, in the same setting: as for `O=C(COc1ccc2ccccc2c1Br)N/N=C/c1ccc[nH]1`, the figure is 1.11 µM.
